From ChEMBL document CHEMBL5653631, “A Potent and Selective ULK1 Inhibitor Suppresses Autophagy and Sensitizes Cancer Cells to Nutrient Stress” (iScience, 2018) come the findings set out here.

One may read the inhibition as the percentage by which the read-out fell short of the control.

In experiment [1] the target is ALK tyrosine kinase receptor (Homo sapiens) (UniProt Q9UM73). The experiment is described as follows: Inhibition of human recombinant ALK at 15 nM related to control ULK1.
Experiment [2] addresses Serine/threonine-protein kinase MRCK alpha (Homo sapiens) (UniProt Q5VT25). The experiment is described as follows: Inhibition of human recombinant MRCKa at 15 nM in presence of ATP by radiometric assay relative to control.
Experiment [3] addresses Receptor-type tyrosine-protein kinase FLT3 (Homo sapiens) (UniProt P36888). The experiment is described as follows: Inhibition of human recombinant FLT3 at 15 nM in presence of ATP by radiometric assay relative to control.
The target of experiment [4] is Tyrosine-protein kinase ABL2 (Homo sapiens) (UniProt P42684). The experiment is described as follows: Inhibition of human recombinant ABL2 at 40 nM related to control ULK1. An outline of the steps: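 Radiometric activity assays in a panel of 327 human recombinant kinases, each run in duplicate at one inhibitor concentration. Activity remaining is expressed as percent of vehicle control, and percent inhibition is calculated as 100% minus percent activity remaining.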
Sequence of Tyrosine-protein kinase ABL2 (Homo sapiens) (P42684 whole entry): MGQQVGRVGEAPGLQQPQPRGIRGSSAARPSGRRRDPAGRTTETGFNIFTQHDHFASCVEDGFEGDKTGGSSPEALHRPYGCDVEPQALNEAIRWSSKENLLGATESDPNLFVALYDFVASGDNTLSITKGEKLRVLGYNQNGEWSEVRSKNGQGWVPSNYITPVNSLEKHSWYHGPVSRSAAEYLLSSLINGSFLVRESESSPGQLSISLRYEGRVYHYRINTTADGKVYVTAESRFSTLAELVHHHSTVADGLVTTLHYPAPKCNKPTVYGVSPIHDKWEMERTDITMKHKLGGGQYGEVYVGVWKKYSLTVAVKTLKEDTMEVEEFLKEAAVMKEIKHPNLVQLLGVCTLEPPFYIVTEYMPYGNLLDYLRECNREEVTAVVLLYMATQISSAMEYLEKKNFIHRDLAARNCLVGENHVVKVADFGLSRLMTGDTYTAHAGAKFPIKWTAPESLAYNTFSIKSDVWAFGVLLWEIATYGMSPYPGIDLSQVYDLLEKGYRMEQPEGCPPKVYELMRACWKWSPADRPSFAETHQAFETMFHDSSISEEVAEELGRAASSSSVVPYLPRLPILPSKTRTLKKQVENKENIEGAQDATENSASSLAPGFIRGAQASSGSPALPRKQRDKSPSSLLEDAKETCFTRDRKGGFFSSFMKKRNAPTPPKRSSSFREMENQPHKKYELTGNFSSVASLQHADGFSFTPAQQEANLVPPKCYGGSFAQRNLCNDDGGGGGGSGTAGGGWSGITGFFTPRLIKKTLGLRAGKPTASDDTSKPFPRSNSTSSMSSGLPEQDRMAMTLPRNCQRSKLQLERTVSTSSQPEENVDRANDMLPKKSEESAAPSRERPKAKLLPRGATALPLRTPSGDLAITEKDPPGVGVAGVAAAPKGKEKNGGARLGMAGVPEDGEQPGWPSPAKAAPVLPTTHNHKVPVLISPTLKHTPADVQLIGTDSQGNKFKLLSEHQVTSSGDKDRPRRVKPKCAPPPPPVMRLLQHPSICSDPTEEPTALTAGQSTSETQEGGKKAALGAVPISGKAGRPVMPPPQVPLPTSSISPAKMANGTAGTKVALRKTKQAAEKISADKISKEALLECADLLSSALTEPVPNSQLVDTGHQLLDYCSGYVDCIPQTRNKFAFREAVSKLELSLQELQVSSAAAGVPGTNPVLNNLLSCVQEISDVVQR

The target in experiment [5] is Tyrosine-protein kinase Lyn (Homo sapiens) (UniProt P07948). The experiment is described as follows: Inhibition of human recombinant LYN at 40 nM related to control ULK1.
Experiment [6] deals with Fibroblast growth factor receptor 4 (Homo sapiens) (UniProt P22455). The experiment is described as follows: Inhibition of human recombinant FGFR4 at 40 nM related to control ULK1.
Sequence of Fibroblast growth factor receptor 4 (Homo sapiens) (P22455 22-802 limits assumed): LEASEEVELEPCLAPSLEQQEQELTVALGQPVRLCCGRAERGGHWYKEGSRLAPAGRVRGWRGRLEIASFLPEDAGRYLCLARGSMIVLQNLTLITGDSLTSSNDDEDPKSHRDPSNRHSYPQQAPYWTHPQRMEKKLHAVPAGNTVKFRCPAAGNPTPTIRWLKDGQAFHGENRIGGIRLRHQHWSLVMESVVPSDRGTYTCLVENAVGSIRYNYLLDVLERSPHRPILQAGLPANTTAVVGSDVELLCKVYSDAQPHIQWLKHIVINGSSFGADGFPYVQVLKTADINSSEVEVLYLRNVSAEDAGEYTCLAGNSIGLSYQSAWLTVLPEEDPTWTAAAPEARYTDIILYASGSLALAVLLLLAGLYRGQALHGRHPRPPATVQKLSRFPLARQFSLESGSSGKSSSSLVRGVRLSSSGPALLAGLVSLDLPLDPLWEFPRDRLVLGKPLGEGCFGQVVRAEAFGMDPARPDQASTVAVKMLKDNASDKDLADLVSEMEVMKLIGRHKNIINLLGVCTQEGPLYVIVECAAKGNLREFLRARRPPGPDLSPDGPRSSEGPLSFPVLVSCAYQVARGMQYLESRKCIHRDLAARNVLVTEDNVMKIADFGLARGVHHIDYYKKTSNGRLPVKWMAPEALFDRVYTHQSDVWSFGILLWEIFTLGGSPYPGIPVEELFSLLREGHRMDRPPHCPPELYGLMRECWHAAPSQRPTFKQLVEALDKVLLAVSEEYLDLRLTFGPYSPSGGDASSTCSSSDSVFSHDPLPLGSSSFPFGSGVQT
Experiment [7] has as its target Tyrosine-protein kinase BTK (Homo sapiens) (UniProt Q06187). The experiment is described as follows: Inhibition of human recombinant BTK at 40 nM in presence of ATP by radiometric assay relative to control.
The target in experiment [8] is Dual specificity tyrosine-phosphorylation-regulated kinase 1A (Homo sapiens) (UniProt Q13627). Nature of the experiment: Inhibition of human recombinant DYRK1A at 40 nM in presence of ATP by radiometric assay relative to control.
Experiment [9] concerns the target Serine/threonine-protein kinase pim-1 (Homo sapiens) (UniProt P11309). The experiment is described as follows: Inhibition of human recombinant PIM1 at 40 nM in presence of ATP by radiometric assay relative to control.
Experiment [10] has as its target Serine/threonine-protein kinase 26 (Homo sapiens) (UniProt Q9P289). Nature of the experiment: Inhibition of human recombinant MST4 at 500 nM in presence of ATP by radiometric assay relative to control.
For experiment [11], the target named is Cyclin-dependent kinase 2 (Homo sapiens) (UniProt P24941). The experiment is described as follows: Inhibition of human recombinant CDK2 at 500 nM related to control ULK1.
Experiment [12] deals with T1, Tyrosine-protein kinase ZAP-70 (Homo sapiens) (UniProt P43403).
T1 sequence (whole entry): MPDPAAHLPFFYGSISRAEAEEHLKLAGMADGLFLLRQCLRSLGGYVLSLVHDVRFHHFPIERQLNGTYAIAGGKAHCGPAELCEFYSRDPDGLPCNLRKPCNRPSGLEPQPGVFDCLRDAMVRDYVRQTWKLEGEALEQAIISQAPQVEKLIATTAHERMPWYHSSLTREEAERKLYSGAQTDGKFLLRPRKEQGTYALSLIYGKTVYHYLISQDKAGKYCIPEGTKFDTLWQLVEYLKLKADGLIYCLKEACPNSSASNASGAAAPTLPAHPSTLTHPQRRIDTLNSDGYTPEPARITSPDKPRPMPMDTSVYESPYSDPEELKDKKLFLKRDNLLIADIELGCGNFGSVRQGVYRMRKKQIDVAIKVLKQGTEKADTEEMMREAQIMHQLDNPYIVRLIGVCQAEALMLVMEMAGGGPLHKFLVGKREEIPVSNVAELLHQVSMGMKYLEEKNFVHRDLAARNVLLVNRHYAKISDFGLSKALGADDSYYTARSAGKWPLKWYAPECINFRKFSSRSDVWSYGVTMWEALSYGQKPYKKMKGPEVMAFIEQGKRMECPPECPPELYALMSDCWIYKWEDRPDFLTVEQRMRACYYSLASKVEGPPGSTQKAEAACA
Nature of the experiment: Inhibition of human recombinant ZAP70 at 500 nM in presence of ATP by radiometric assay relative to control.

The target in experiment [13] is High affinity nerve growth factor receptor (Homo sapiens) (UniProt P04629). The experiment is described as follows: Inhibition of human recombinant TRKA at 500 nM in presence of ATP by radiometric assay relative to control.
Sequence of High affinity nerve growth factor receptor (Homo sapiens) (P04629 33-796 limits assumed): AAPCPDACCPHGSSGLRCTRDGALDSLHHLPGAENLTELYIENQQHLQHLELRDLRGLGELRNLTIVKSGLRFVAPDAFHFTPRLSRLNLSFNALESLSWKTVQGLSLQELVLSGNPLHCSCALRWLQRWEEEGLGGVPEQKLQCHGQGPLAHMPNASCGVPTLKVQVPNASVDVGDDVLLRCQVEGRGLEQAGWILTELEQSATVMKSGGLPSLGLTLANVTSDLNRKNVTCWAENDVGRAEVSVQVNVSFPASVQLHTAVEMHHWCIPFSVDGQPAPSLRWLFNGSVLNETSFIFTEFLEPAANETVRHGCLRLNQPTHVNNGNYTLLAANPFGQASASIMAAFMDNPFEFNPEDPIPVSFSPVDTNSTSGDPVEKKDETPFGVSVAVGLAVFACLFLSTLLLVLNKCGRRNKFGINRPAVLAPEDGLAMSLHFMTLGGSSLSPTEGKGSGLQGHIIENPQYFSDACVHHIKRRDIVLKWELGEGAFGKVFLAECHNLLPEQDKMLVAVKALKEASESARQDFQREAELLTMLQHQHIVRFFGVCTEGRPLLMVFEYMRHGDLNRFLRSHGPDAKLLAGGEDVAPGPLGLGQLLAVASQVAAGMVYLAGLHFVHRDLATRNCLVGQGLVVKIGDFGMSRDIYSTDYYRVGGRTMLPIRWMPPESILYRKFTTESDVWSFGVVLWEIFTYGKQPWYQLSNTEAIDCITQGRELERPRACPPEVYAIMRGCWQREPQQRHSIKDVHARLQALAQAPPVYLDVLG
Experiment [14] addresses T1, Tyrosine-protein kinase ZAP-70 (Homo sapiens). The experiment is described as follows: Inhibition of human recombinant ZAP70 at 500 nM related to control ULK1.
For experiment [15], the target named is Serine/threonine-protein kinase 25 (Homo sapiens) (UniProt O00506). Nature of the experiment: Inhibition of human recombinant YSK1 at 500 nM in presence of ATP by radiometric assay relative to control.
The target in experiment [16] is T2, Dual specificity protein kinase TTK (Homo sapiens) (UniProt P33981).
T2 sequence (whole entry): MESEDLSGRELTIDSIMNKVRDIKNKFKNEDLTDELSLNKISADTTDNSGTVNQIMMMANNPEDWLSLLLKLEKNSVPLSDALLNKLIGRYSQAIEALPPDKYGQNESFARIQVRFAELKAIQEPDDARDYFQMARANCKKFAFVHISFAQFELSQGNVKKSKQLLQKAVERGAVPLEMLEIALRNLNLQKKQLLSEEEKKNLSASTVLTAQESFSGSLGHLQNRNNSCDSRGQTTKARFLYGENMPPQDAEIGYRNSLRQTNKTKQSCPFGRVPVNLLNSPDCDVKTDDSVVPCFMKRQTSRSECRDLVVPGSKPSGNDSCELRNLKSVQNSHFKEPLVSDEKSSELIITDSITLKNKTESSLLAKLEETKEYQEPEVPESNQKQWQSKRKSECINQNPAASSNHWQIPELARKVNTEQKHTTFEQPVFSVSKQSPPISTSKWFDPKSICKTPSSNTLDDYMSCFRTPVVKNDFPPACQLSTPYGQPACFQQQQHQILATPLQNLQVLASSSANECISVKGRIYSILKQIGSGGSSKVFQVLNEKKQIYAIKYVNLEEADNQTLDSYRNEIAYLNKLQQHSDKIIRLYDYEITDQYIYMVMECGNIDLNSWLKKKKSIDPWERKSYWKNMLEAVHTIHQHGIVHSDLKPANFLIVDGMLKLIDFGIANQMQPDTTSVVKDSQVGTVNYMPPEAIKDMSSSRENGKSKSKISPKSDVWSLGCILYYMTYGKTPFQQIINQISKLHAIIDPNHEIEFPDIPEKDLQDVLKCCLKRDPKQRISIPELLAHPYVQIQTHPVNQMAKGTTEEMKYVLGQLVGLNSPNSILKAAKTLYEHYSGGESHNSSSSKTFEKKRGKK
The experiment is described as follows: Inhibition of human recombinant TTK at 500 nM in presence of ATP by radiometric assay relative to control.

For experiment [17], the target named is Calcium/calmodulin-dependent protein kinase type II subunit beta (Homo sapiens) (UniProt Q13554). The experiment is described as follows: Inhibition of human recombinant CaMK2b at 500 nM related to control ULK1.
Experiment [18] has as its target Tyrosine-protein kinase JAK2 (Homo sapiens) (UniProt O60674). The experiment is described as follows: Inhibition of human recombinant JAK2 at 500 nM in presence of ATP by radiometric assay relative to control.

Sequence of Tyrosine-protein kinase BTK (Homo sapiens) (Q06187 whole entry): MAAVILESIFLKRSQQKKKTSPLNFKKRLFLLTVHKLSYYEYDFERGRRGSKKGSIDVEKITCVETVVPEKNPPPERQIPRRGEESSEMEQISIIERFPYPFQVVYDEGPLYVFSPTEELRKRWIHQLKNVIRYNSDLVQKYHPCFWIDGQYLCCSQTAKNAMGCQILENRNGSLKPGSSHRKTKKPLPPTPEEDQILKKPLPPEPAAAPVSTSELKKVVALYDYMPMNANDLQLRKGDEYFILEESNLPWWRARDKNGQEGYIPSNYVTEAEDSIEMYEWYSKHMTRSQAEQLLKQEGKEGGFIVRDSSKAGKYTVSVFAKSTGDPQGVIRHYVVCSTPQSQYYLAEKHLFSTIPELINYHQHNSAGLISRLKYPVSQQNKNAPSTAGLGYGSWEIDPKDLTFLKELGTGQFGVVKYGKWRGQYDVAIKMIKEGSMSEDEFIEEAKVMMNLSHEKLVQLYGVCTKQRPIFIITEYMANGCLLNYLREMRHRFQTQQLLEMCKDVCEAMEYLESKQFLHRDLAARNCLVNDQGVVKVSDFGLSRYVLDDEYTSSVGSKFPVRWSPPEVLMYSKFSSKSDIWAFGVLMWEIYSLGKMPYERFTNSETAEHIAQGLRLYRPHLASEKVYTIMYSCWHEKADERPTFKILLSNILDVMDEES
Sequence of Serine/threonine-protein kinase MRCK alpha (Homo sapiens) (Q5VT25 whole entry): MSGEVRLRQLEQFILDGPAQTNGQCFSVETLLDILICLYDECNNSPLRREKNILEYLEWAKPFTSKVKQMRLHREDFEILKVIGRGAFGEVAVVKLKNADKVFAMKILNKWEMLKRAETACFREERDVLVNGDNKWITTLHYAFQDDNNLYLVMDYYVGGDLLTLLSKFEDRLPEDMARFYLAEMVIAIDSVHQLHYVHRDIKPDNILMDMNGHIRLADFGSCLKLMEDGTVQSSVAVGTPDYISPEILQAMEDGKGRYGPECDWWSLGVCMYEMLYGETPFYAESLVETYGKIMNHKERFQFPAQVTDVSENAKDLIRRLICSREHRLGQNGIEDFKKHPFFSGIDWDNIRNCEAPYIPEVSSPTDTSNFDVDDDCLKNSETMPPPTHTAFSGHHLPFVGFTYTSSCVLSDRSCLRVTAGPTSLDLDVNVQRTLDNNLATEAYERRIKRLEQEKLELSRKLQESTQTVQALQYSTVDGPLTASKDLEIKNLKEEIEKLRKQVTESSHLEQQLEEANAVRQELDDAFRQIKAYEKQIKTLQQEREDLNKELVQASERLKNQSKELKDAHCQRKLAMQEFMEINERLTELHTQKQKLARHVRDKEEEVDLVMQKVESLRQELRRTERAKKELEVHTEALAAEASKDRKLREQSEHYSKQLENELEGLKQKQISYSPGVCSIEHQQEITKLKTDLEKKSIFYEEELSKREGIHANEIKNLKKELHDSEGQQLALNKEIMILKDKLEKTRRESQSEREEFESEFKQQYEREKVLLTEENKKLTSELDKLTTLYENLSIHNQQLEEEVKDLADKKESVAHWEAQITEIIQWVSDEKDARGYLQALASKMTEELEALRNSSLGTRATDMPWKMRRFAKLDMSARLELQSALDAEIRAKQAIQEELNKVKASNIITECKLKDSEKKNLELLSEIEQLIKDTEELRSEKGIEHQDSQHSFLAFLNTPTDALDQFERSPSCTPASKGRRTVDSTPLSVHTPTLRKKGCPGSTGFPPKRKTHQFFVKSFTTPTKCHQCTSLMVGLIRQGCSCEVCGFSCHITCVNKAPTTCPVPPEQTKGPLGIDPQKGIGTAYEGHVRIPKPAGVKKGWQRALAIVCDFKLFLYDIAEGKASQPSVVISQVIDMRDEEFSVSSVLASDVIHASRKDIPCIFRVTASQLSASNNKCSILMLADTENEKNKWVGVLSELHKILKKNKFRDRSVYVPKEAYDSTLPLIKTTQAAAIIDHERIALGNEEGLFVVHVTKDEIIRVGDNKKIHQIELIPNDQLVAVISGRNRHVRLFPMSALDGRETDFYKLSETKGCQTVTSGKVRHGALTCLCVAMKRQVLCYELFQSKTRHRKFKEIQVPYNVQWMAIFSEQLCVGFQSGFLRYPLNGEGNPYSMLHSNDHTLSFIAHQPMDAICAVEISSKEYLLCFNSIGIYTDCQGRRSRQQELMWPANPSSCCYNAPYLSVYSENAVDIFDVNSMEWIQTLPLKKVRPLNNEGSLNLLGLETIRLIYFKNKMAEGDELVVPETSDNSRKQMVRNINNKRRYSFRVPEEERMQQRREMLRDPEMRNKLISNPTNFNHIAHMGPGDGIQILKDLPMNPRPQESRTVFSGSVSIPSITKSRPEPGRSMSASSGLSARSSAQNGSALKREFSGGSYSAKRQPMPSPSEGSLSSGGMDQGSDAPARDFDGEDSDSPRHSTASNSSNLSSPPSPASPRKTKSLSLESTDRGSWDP

`CC(C)[C@H](NC(=O)c1cc(-c2cnn3cc(-c4ccc(OCCN5CCCCC5)cc4)cnc23)cs1)C(F)(F)F`: in experiment [1], the fold change (FC) is 0. Also, the results for the inhibition in experiment [2] and in [3] were 11% and 68%, respectively.

As for `O=C(N[C@@H](C1CC1)C(F)(F)F)c1cc(-c2cnn3cc(-c4ccc(F)cc4)cnc23)cs1`, the fold change (FC) in experiment [4] was 0.1; in experiment [5], 0.25; in experiment [6], 0. For the same compound, the inhibition in experiment [7] came out at 0%; in experiment [8], 43%; in [9], 5%.

`CNC(=O)c1ccccc1Oc1nc(Nc2cc(OC)c(OC)c(OC)c2)ncc1Br`: the inhibition in [10] amounted to 0%; in experiment [12], 1%; in experiment [13], 52%; in [15], 12%; in experiment [16], 11%; in experiment [18] it was 78%. Besides, the fold change (FC) came to 0.05 in experiment [11], 0.01 in experiment [14] and 0 in experiment [17].
